Assay [1] deals with Aldo-keto reductase family 1 member B1 (Bos taurus) (UniProt P16116). Nature of the assay: Inhibition of aldose reductase in partially purified bovine lens preparation at 10e-7 M concentration. An outline of the steps:
(§1)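 Aldose reductase partially purified from bovine lens, with the final chromatographic step of the earlier preparation omitted. Assay run in duplicate with test compound at 1 × 10^-6 M or 1 × 10^-7 M. Reported as % inhibition of enzymatic activity.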

Assay [2] has as its system Rattus norvegicus. Briefly: In vivo inhibition of galactitol accumulation in the diaphragm of rat at a dose of 46 mg/kg/day; NS =not significant. The class given is functional, organism-based.
Assay [3] deals with Rattus norvegicus. Nature of the assay: In vivo inhibition of galactitol accumulation in the sciatic nerves of rat at a dose of 46 mg/kg/day; NS=not significant. The class given is functional, organism-based. The conditions noted are these: Sciatic nerve.
The subject of assay [4] is Rattus norvegicus. Nature of the assay: […] inhibition of sorbitol accumulation in rat sciatic nerves at 10e-5 M concentration; NS=not significant. The class given is functional. The conditions noted are these: Sciatic nerve. An outline of the steps: (§2)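 Sciatic nerves were taken from male Sprague-Dawley rats (200–250 g) after CO2 euthanasia. Nerves were incubated 3 h at 37 °C under 95% air/5% CO2 in Hank's salts buffer, pH 7.4, with 50 mM glucose and (0–5)×10^-5 M compound, in triplicate. Nerve sorbitol was measured spectrofluorometrically in duplicate, and the read-out was % inhibition of sorbitol accumulation.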

For assay [5], the system named is Rattus norvegicus. Briefly: In vivo inhibition of galactitol accumulation in the diaphragm of rat. at a dose of 48 mg/kg/day; NS =not significant. The class given is functional, organism-based.
Assay [6] concerns Rattus norvegicus. Nature of the assay: […] inhibition of sorbitol accumulation in rat sciatic nerves at 10e-6 M concentration; NS=not significant. The class given is functional. As to conditions: Sciatic nerve. An outline of the steps: as §2
For assay [7], the system named is Rattus norvegicus. Nature of the assay: […] inhibition of sorbitol accumulation in rat sciatic nerves at 10e-5 M concentration. The class given is functional, Sciatic nerve. The procedure, abridged:
as §2

The target in assay [8] is Aldo-keto reductase family 1 member B1 (Bos taurus) (UniProt P16116). Briefly: Inhibition of aldose reductase in partially purified bovine lens preparation at 10e-6 M. The procedure, abridged:
as §1

In assay [9] the test system is Rattus norvegicus. Nature of the assay: In vivo inhibition of galactitol accumulation in the sciatic nerves of rat at a dose of 48 mg/kg/day; NS=not significant. The class given is functional, organism-based. As to conditions: Sciatic nerve.
Assay [10] has as its system Rattus norvegicus. Nature of the assay: In vivo inhibition of galactitol accumulation in the sciatic nerves of rat at a dose of 55 mg/kg/day; NS=not significant. As to conditions: Sciatic nerve. The class given is functional, organism-based.
The test system of assay [11] is Rattus norvegicus. Briefly: In vivo inhibition of galactitol accumulation in the diaphragm of rat. at a dose of 56 mg/kg/day; NS=not significant. The class given is functional, organism-based.
Assay [12] concerns Rattus norvegicus. Briefly: In vivo inhibition of galactitol accumulation in the sciatic nerves of rat at a dose of 67 mg/kg/day; NS=not significant. The class given is functional, organism-based. The conditions noted are these: Sciatic nerve.
The test system of assay [13] is Rattus norvegicus. Briefly: In vivo inhibition of galactitol accumulation in the diaphragm of rat at a dose of 67 mg/kg/day; NS =not significant. The class given is functional, organism-based.
Assay [14] concerns the target Aldo-keto reductase family 1 member B1 (Bos taurus) (UniProt P16116). Briefly: […] inhibition of aldose reductase in partially purified bovine lens preparation at 10e-7 M concentration. The procedure, abridged: (§3)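 Enzyme partially purified from bovine lens by a published method, with the final chromatographic step omitted. Test compound was added at 1×10^-6 or 1×10^-7 M. Assays were run in duplicate, and the read-out was % inhibition of enzymatic activity.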

Assay [15] deals with Rattus norvegicus. Briefly: In vivo inhibition of sorbitol accumulation in rat sciatic nerves at 10e-6 M concentration. The class given is functional, Sciatic nerve. The procedure, abridged: as §2
In assay [16] the test system is Rattus norvegicus. Briefly: In vivo inhibition of galactitol accumulation in the sciatic nerves of ratat a dose of 106 mg/kg/day. The class given is functional. As to conditions: Sciatic nerve.
The test system of assay [17] is Rattus norvegicus. Briefly: In vivo inhibition of galactitol accumulation in the diaphragm of rat at a dose of 106 mg/kg/day. The class given is functional.
Assay [18] has as its system Rattus norvegicus. Briefly: In vivo inhibition of galactitol accumulation in the sciatic nerves of rat at a dose of 6 mg/kg/day. The class given is functional. The conditions noted are these: Sciatic nerve.
Assay [19] concerns Rattus norvegicus. Briefly: […] inhibition of sorbitol accumulation in rat sciatic nerves at 5*10e-6 M concentration. As to conditions: in the assay text read “In vitro” for “In vivo”. The class given is functional, Sciatic nerve. An outline of the steps: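 Sciatic nerves from male Sprague-Dawley rats (200–250 g), removed after CO2 euthanasia, incubated ex vivo for 3 h at 37 °C under 95% air/5% CO2 in Hank's salts buffer, pH 7.4, with 50 mM glucose and 5 × 10^-6 M test compound. Triplicate incubations; nerve sorbitol measured in duplicate by spectrofluorometric assay. Reported as % inhibition of sorbitol accumulation.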

Assay [20] has as its system Rattus norvegicus. Briefly: In vivo inhibition of galactitol accumulation in the diaphragm of rat vat a dose of 6 mg/kg/day. The class given is functional.
The subject of assay [21] is Rattus norvegicus. Nature of the assay: In vivo inhibition of galactitol accumulation in the sciatic nerves of rat at a dose of 100 mg/kg/day. The class given is functional. The conditions noted are these: Sciatic nerve.
The subject of assay [22] is Rattus norvegicus. Briefly: In vivo inhibition of galactitol accumulation in the diaphragm of rat at a dose of 100 mg/kg/day. The class given is functional.
Assay [23] has as its system Rattus norvegicus. Nature of the assay: In vivo inhibition of sorbitol accumulation in rat sciatic nerves at 5*10e-5 M concentration. The class given is functional, Sciatic nerve. As to conditions: in the assay text read “In vitro” for “In vivo”. The procedure, abridged: as §2
The subject of assay [24] is Rattus norvegicus. Briefly: In vivo inhibition of galactitol accumulation in the sciatic nerves of rat at a dose of 56 mg/kg/day; NS=not significant. The class given is functional, organism-based. The conditions noted are these: Sciatic nerve.
Assay [25] has as its target Aldo-keto reductase family 1 member B1 (Bos taurus) (UniProt P16116). Nature of the assay: […] inhibition of aldose reductase in partially purified bovine lens preparation at 10e-6 M concentration. An outline of the steps:
as §3

Structures are written as SMILES. Active and inactive are the calls of the source. The rule behind the calls is not given here.

The inhibition is the drop in the measured response relative to a control, in per cent. One may read the Inhibition as how much of the control response was suppressed. A low value points to little suppression. Broadly, the inhibition in vivo is the relative decrease from the control value, in per cent. Higher therefore signals strong suppression.

On to `COc1ccc2c(C(=O)N(CC(=O)O)C(=O)OC(C)C)cccc2c1C(F)(F)F`, for which the inhibition in [1] amounted to 35%. For the same molecule, the inhibition result with Rattus norvegicus [2], with Rattus norvegicus [3] and in the assay on Rattus norvegicus [4] was “inactive” each time.
For the molecule `CCCOC(=O)N(CC(=O)O)C(=O)c1cccc2c(C(F)(F)F)c(OC)ccc12`, the inhibition amounted to 81% in assay [1] and 90% in assay [8]. Further, the inhibition result with Rattus norvegicus [5], in the assay with Rattus norvegicus [6] and in the assay on Rattus norvegicus [9] was “inactive” throughout. Besides, the Inhibition with Rattus norvegicus [7] is reported as 62%.
Turning to `COc1ccc2c(/C(=N/S(=O)(=O)c3ccc(Br)cc3)N(C)CC(=O)O)cccc2c1C(F)(F)F`, the inhibition in assay [1] was found to be 5%; in assay [8], 53%. The inhibition result in the assay with Rattus norvegicus [10] and with Rattus norvegicus [11] was “inactive” each time.
In the case of `COc1ccc2c(C(=O)N(CC(=O)O)C(=O)OCc3ccccc3)cccc2c1C(F)(F)F`, the inhibition entry in the assay with Rattus norvegicus [12], in the assay with Rattus norvegicus [13] and in the assay with Rattus norvegicus [6] was “inactive” in each case. Also, the inhibition in [14] turned out to be 66%; in assay [8], 89%. In addition, in the assay on Rattus norvegicus [7], the Inhibition was found to be 28%.
In the case of `CSc1ccc2c(C(=O)N(C)CC(=O)O)cccc2c1C(F)(F)F`, the inhibition in assay [1] amounted to 51%; in assay [8] it was 85%. Besides, the Inhibition with Rattus norvegicus [15] came to 34%; in the assay with Rattus norvegicus [7], 73%. The inhibition in vivo at 106 mg/kg/day is 36% in the assay on Rattus norvegicus [16] and 73% in the assay with Rattus norvegicus [17].
`COc1ccc2c(C(=S)N(C)CC(=O)O)cccc2c1C(F)(F)F` [TOLRESTAT]: the inhibition in vivo at 6 mg/kg/day in the assay with Rattus norvegicus [18] was found to be 53%; in the assay with Rattus norvegicus [20], 80%. Further, the figures for the Inhibition in the assay with Rattus norvegicus [19] and with Rattus norvegicus [7] were 76% and 82%, respectively.
For the molecule `COc1ccc2c(C(=O)N(CC(=O)O)C(C)=O)cccc2c1C(F)(F)F`, the figures for the inhibition in assay [1] and in assay [8] were 61% and 91%, respectively. In addition, the inhibition in vivo at 100 mg/kg/day with Rattus norvegicus [21] is 36%; in the assay on Rattus norvegicus [22] it was 39%. The figures for the Inhibition with Rattus norvegicus [15] and with Rattus norvegicus [7] were 40% and 62%, respectively.
For the molecule `COc1ccc2c(/C(=N/S(=O)(=O)C(F)(F)F)N(C)CC(=O)O)cccc2c1C(F)(F)F`, the Inhibition was determined as 71% in the assay on Rattus norvegicus [23] and 36% with Rattus norvegicus [19]. In addition, the inhibition was 69% in assay [14] and 94% in assay [25]. Besides, the inhibition result in the assay on Rattus norvegicus [24] and in the assay with Rattus norvegicus [11] was “inactive” each time.

The values are drawn from ChEMBL document CHEMBL1124370 (1989).
